Measurements reported in ChEMBL document CHEMBL1138298, “Synthesis and evaluation of 7H-8,9-dihydropyrano[2,3-c]imidazo[1,2-a]pyridines as potassium-competitive acid blockers” (J Med Chem, 2007).
Activity calls are given as the source filed them. The calls are words filed in the database; no cut-off is given here.

How the values were obtained:
Rattus norvegicus [1] = experiment: Inhibition of pentagastrin-stimulated acid secretion in intraduodenally dosed perfused Ghosh Schild rat stomach; assay type: functional; details: intraduodenal
How it was run: (§1)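 Anaesthetised rat with perfused stomach: 37 °C saline at 0.5 mL/min. Effluent titrated to pH 7 with 0.01 N NaOH in 15-min fractions. Secretion driven by continuous iv pentagastrin, 1 µg/kg (1.65 mL/h). Compound given intraduodenally in 2.5 mL/kg volume 60 min after infusion start. Body temperature held at 37.8-38 °C.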

Gastric gland = experiment: Inhibition of acid secretion in rabbit intact gastric glands assessed as […] accumulation; assay type: functional, tissue-based; details: Oryctolagus cuniculus
How it was run: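 Isolated gastric glands in Krebs-Henseleit with 2 mg/mL rabbit serum albumin and 2 mg/mL glucose. Incubated 30 min at 37 °C, shaking, with 0.125 µM 14C-aminopyrine at pH 7.4, stimulated by 1 mM dibutyryl cAMP, inhibitor 3 nM-100 µM. Stopped by centrifugation. Accumulation taken from pellet/supernatant radioactivity ratio. IC50 from fitted inhibition equation.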

Rattus norvegicus [2] = experiment: Inhibition of pentagastrin-stimulated acid secretion in perfused Ghosh Schild rat stomach at 3 umol/kg, intraduodenal; assay type: functional; parameters: scale not given: the % may be the effect or the level left; how it was run: as §1
[3] = Inhibition of H+/K+ ATPase in hog gastric mucosa; assay type: tissue-based, Sus scrofa
How it was run: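 Hog gastric mucosa H+/K+-ATPase (0.5-1 µg/100 µL, with nigericin 1:1) in 4 mM Pipes/8 mM Tris pH 7.4, 0.25 M sucrose, 1 mM MgCl2, stimulated by 1 mM KCl. Compound 1e-4 to 1e-9 M final from DMSO stocks. Started with 1 mM Na-ATP, 30 min room temperature. Phosphate read by malachite green at 680 nm after 15 min.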

Rattus norvegicus [4] = experiment: Inhibition of pentagastrin-stimulated acid secretion in perfused Ghosh Schild rat stomach at 1 umol/kg, intraduodenal; assay type: functional; parameters: scale not given: the % may be the effect or the level left; how it was run: as §1
[5] = Dissociation constant, pKa of the compound; assay type: physicochemical
How it was run: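 Potentiometric cosolvent titration in 0.15 mol/L KCl, pH 2.0-11.0, 25 °C, methanol as cosolvent in varying portions; titrants 0.5 mol/L KOH and HCl.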

[6] = Distribution coefficient, log D of the compound; assay type: physicochemical; details: octanol/water
How it was run: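 Distribution between 1-octanol and aqueous KCl measured by potentiometric titration over pH 2.0-11.0 at 25 °C.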

Structure (SMILES)	IC50 (Gastric gland) [nM]	pIC50 [3]	pKa [5]	logD [6]	ED50 (Rattus norvegicus [1]) [µmol/kg]	Activity (Rattus norvegicus [2]) [%]	Activity (Gastric gland)	Activity (Rattus norvegicus [4]) [%]
Cc1nc2c3c(c(C(N)=O)cn2c1C)CC[C@@H](c1ccccc1)O3	1580				1			
Cc1nc2c3c(c(C(=O)N(C)C)cn2c1Br)CC[C@H](c1ccccc1)O3	31600	< 4				38		
Cc1nc2c3c(c(C(=O)N(C)C)cn2c1CO)CC[C@@H](c1ccccc1)O3	7940	5.8			5			
Cc1ccccc1[C@H]1CCc2c(C(=O)N(C)C)cn3c(C)c(C)nc3c2O1	251	6.1			1.3			
Cc1nc2c3c(c(C(=O)N(C)C)cn2c1C)CC[C@H](c1ccccc1F)O3	398	5.3				42		
Cc1nc2c3c(c(C(=O)N(C)C)cn2c1C)CC[C@@H](c1ccc(F)cc1)O3	158	6.5			0.25			
CCc1c(C)nc2c3c(c(C(=O)N(C)C)cn12)CC[C@@H](c1ccccc1)O3	1260	5.5			1.2			
CCc1c(C)nc2c3c(c(C(=O)N(C)C)cn12)CC[C@H](c1ccccc1)O3	10000	4.4				20		
Cc1nc2c3c(c(C(=O)N(C)C)cn2c1C)CC[C@@H](c1ccccc1)O3	200	6.8			0.22			
Cc1nc2c3c(c(C(N)=O)cn2c1C)CC[C@H](c1ccccc1)O3	25100					30		
Cc1nc2c3c(c(C(=O)N4CCC4)cn2c1C)CC[C@@H](c1ccccc1)O3	50.1	6.4			0.2			
CON(C)C(=O)c1cn2c(C)c(C)nc2c2c1CC[C@H](c1ccccc1)O2		4.5				20		
Cc1nc2c3c(c(C(=O)N(C)C)cn2c1Br)CCC(c1ccccc1)O3 (racemic)	12600	4.9	4.68	3.2	1			
Cc1nc2c3c(c(C(=O)N4CCNCC4)cn2c1C)CCC(c1ccccc1)O3 (racemic)		5.3	6.44	1.53			inactive	36
Cc1nc2c3c(c(C(=O)N(C)C)cn2c1C)CCC(c1ccccc1F)O3 (racemic)	631	5.9	6.78	2.8				73
Cc1nc2c3c(c(C(=O)NC4CC4)cn2c1C)CCC(c1ccccc1)O3 (racemic)	1000	6	6.69	3.22				82
CCOc1ccc(NC(=O)c2cn3c(C)c(C)nc3c3c2CCC(c2ccccc2)O3)cc1 (racemic)	200	> 6	6.57	4.3				33
Cc1nc2c3c(ccn2c1C)CCC(c1ccccc1)O3 (racemic)	316	6.9	7.73	3.5				26
Cc1nc2c3c(c(C(=O)N(C)C)cn2c1C)CCC(c1cccs1)O3 (racemic)	631	5.3	6.64	2.05				46
Cc1nc2c3c(c(C(=O)N4CC4)cn2c1C)CCC(c1ccccc1)O3 (racemic)	398	5.3	6.63	2.9				35
Cc1ccccc1C1CCc2c(C(=O)N(C)C)cn3c(C)c(C)nc3c2O1 (racemic)	200	6.2	6.74	2.76	0.4			
Cc1nc2c3c(c(C(=O)N(C)C)cn2c1C)CCC(c1ccc(F)cc1)O3 (racemic)	398	6.2	6.74	2.78	0.35			
Cc1nc2c3c(c(C(=O)NC4CCC4)cn2c1C)CCC(c1ccccc1)O3 (racemic)	398	5.2	6.68	3.76				26
Cc1nc2c3c(c(C(=O)Nc4ccccc4)cn2c1C)CCC(c1ccccc1)O3 (racemic)	251	5.5	6.59	5	0.3			
Cc1nc2c3c(c(C(=O)N4CCCC4)cn2c1C)CCC(c1ccccc1)O3 (racemic)	316	5.8	6.73	2.83				47
Cc1nc2c3c(c(C(=O)N(C)C)cn2c1C)CCC(c1ccccc1)O3 (racemic)	501	5.8	7.15	2.83	0.5			
Cc1nc2c3c(c(C4=NCCO4)cn2c1C)CCC(c1ccccc1)O3 (racemic)	794	6			2			
CC(=O)c1c(C)nc2c3c(c(C(=O)N(C)C)cn12)CCC(c1ccccc1)O3 (racemic)		< 4	3.73	2.55			inactive	55

More lines, main results first:

IC50 (Gastric gland) [nM]	pIC50 [3]	pKa [5]	logD [6]	Structure (SMILES)	ED50 (Rattus norvegicus [1]) [µmol/kg]	Activity (Rattus norvegicus [2]) [%]	Activity (Gastric gland)	Activity (Rattus norvegicus [4]) [%]
	4.2			Cc1nc2c3c(c(C(=O)N(C)C)cn2c1CO)CC[C@H](c1ccccc1)O3	> 6		inactive	
251	6.3			Cc1ccccc1[C@@H]1CCc2c(C(=O)N(C)C)cn3c(C)c(C)nc3c2O1	0.4			
	5.6			CON(C)C(=O)c1cn2c(C)c(C)nc2c2c1CC[C@@H](c1ccccc1)O2	0.4			
200	6.4			Cc1nc2c3c(c(C(=O)N4CCCC4)cn2c1C)CC[C@@H](c1ccccc1)O3	1			
1000	5.7			Cc1nc2c3c(c(C(=O)N(C)C)cn2c1C)CC[C@H](c1ccc(F)cc1)O3	1.5			
6310	5			Cc1nc2c3c(c(C(=O)N(C)C)cn2c1Br)CC[C@@H](c1ccccc1)O3	1.5			
79.4	6.3			Cc1nc2c3c(c(C(=O)N(C)C)cn2c1C)CC[C@@H](c1ccccc1F)O3	0.2			
100	5.7			Cc1nc2c3c(c(C(=O)NC4CC4)cn2c1C)CC[C@@H](c1ccccc1)O3	0.25			
	< 4			CC(=O)c1c(C)nc2c3c(c(C(=O)N(C)C)cn12)CC[C@@H](c1ccccc1)O3	0.1		inactive	
2510	6	6.35	4.56	CCOC(=O)c1cn2c(C)c(C)nc2c2c1CCC(c1ccccc1)O2 (racemic)				34
2000	5	6.7	3	CCc1c(C)nc2c3c(c(C(=O)N(C)C)cn12)CCC(c1ccccc1)O3 (racemic)				30
	5	4.09	1.8	Cc1nc2c3c(c(C(=O)N(C)C)cn2c1CN(C)C)CCC(c1ccccc1)O3 (racemic)				20
	6.2	3.2	3.2	CC#CC(=O)c1c(C)nc2c3c(c(C(=O)N(C)C)cn12)CCC(c1ccccc1)O3 (racemic)			inactive	43
794	5.2	6.75	3.2	CCN(CC)C(=O)c1cn2c(C)c(C)nc2c2c1CCC(c1ccccc1)O2 (racemic)				23
398	6.2	6.64	2.6	Cc1nc2c3c(c(C(=O)N4CCC4)cn2c1C)CCC(c1ccccc1)O3 (racemic)				75
31600	5.6	5.86	1.52	Cc1nc2c3c(c(C(=O)N(C)C)cn2c1CO)CCC(c1ccccc1)O3 (racemic)				55
	< 4	5.58	2.5	CC#CC(O)c1c(C)nc2c3c(c(C(=O)N(C)C)cn12)CCC(c1ccccc1)O3 (racemic)				22
2510	5.9	6.52	2.53	Cc1nc2c3c(c(C(N)=O)cn2c1C)CCC(c1ccccc1)O3 (racemic)	0.8			
1000	5.6	6.74	2.8	CNC(=O)c1cn2c(C)c(C)nc2c2c1CCC(c1ccccc1)O2 (racemic)	0.6			
398	5.8	6.49	2.6	CON(C)C(=O)c1cn2c(C)c(C)nc2c2c1CCC(c1ccccc1)O2 (racemic)	0.4			
